According to ChEMBL document CHEMBL1255284, “Aspergillus section Fumigati: antifungal susceptibility patterns and sequence-based identification” (2008):
≈ marks a conversion by molar mass, not a printed value.

Legend:
[1] = system: Aspergillus fumisynnematus; experiment: Antimicrobial activity against Aspergillus fumisynnematus isolate CNM-CM-4063 obtained from bronchoalveolar aspirate of patient after 48 hrs by broth microdilution method; assay type: functional; conditions: isolate CNM-CM-4063, Lung
Procedure, shortened: (§1)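 CLSI M38-A broth microdilution with modifications: RPMI 1640 with L-glutamine, 2% glucose, buffered to pH 7 with 0.165 M MOPS. Inoculum of 1 × 10^5 to 5 × 10^5 CFU/ml from 3- to 5-day-old cultures. Incubated 35°C, 48 h, humid. Visual reading with a mirror. MIC is complete growth inhibition; echinocandin MEC is hyphal morphological alteration. Azoles 8 to 0.015 μg/ml; others 16 to 0.03 μg/ml.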

Aspergillus lentulus [2] = experiment: Antimicrobial activity against Aspergillus lentulus isolate CNM-CM-4370 obtained from sputum of patient after 48 hrs by broth microdilution method; assay type: functional; conditions: isolate CNM-CM-4370, 48 h; procedure, shortened: as §1
Aspergillus fumigatus = experiment: Antimicrobial activity against Aspergillus fumigatus ATCC 2004305 after 48 hrs by broth microdilution method; assay type: functional; conditions: ATCC 2004305, 48 h
[3] = system: Neosartorya pseudofischeri; experiment: Antimicrobial activity against Neosartorya pseudofischeri isolate CNM-CM-3769 obtained from sputum of patient after 48 hrs by broth microdilution method; assay type: functional; conditions: Aspergillus thermomutatus
Procedure, shortened: (§2)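 CLSI M38-A broth microdilution with modifications: RPMI 1640 with L-glutamine, MOPS-buffered to pH 7, plus 2% glucose. Inoculum 1 × 10^5 to 5 × 10^5 CFU/ml from 3–5-day cultures. Incubated at 35°C for 48 h, humid. Read visually with a mirror. MIC = complete growth inhibition; echinocandin MEC = altered hyphal morphology. QC strain A. fumigatus ATCC 2004305.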

Aspergillus viridinutans [4] = experiment: Antimicrobial activity against Aspergillus viridinutans isolate CNM-CM-3147 obtained from oropharyngeal exudate of patient after 48 hrs by broth microdilution method; assay type: functional; conditions: isolate CNM-CM-3147, 48 h; procedure, shortened: as §1
Aspergillus lentulus [5] = experiment: Antimicrobial activity against Aspergillus lentulus isolate CNM-CM-4420 obtained from nail of patient after 48 hrs by broth microdilution method; assay type: functional; conditions: isolate CNM-CM-4420, 48 h; procedure, shortened: as §1
[6] = system: Aspergillus fumigatiaffinis; experiment: Antimicrobial activity against Aspergillus fumigatiaffinis isolate CNM-CM-3227 obtained from bronchoalveolar lavage fluid of patient after 48 hrs by broth microdilution method; conditions: isolate CNM-CM-3227, Lung
Neosartorya hiratsukae [7] = experiment: Antimicrobial activity against Neosartorya hiratsukae isolate CNM-CM-3740 obtained from oropharyngeal exudate of patient after 48 hrs by broth microdilution method; assay type: functional; conditions: Aspergillus hiratsukae, isolate CNM-CM-3740, 48 h; procedure, shortened: as §1
Aspergillus lentulus [8] = experiment: Antimicrobial activity against Aspergillus lentulus isolate CNM-CM-3537 obtained from sputum of patient after 48 hrs by broth microdilution method; assay type: functional; conditions: isolate CNM-CM-3537, 48 h; procedure, shortened: as §1
Aspergillus lentulus [9] = experiment: Antimicrobial activity against Aspergillus lentulus isolate CNM-CM-3538 obtained from sputum of patient after 48 hrs by broth microdilution method; assay type: functional; conditions: isolate CNM-CM-3538, 48 h; procedure, shortened: as §1
Neosartorya hiratsukae [10] = experiment: Antimicrobial activity against Neosartorya hiratsukae isolate CNM-CM-3764 obtained from oropharyngeal exudate of patient after 48 hrs by broth microdilution method; assay type: functional; conditions: Aspergillus hiratsukae, isolate CNM-CM-3764, 48 h; procedure, shortened: as §1
Neosartorya hiratsukae [11] = experiment: Antimicrobial activity against Neosartorya hiratsukae isolate CNM-CM-3303 obtained from skin of patient after 48 hrs by broth microdilution method; assay type: functional; conditions: Aspergillus hiratsukae, isolate CNM-CM-3303, 48 h; procedure, shortened: as §1
Aspergillus lentulus [12] = experiment: Antimicrobial activity against Aspergillus lentulus isolate CNM-CM-3134 obtained from sputum of patient after 48 hrs by broth microdilution method; assay type: functional; conditions: isolate CNM-CM-3134, 48 h; procedure, shortened: as §1
Aspergillus viridinutans [13] = experiment: Antimicrobial activity against Aspergillus viridinutans isolate CNM-CM-4518 obtained from nail of patient after 48 hrs by broth microdilution method; assay type: functional; conditions: isolate CNM-CM-4518, 48 h; procedure, shortened: as §1
[14] = system: Aspergillus fumigatiaffinis; experiment: Antimicrobial activity against Aspergillus fumigatiaffinis isolate CNM-CM-2280 obtained from sputum of patient after 48 hrs by broth microdilution method; conditions: isolate CNM-CM-2280, 48 h
Aspergillus lentulus [15] = experiment: Antimicrobial activity against Aspergillus lentulus isolate CNM-CM-1290 obtained from sputum of patient after 48 hrs by broth microdilution method; assay type: functional; conditions: isolate CNM-CM-1290, 48 h; procedure, shortened: as §1
[16] = system: Neosartorya pseudofischeri; experiment: Antimicrobial activity against Neosartorya pseudofischeri isolate CNM-CM-4060 obtained from sputum of patient after 48 hrs by broth microdilution method; assay type: functional; conditions: Aspergillus thermomutatus; procedure, shortened: as §2
Aspergillus lentulus [17] = experiment: Antimicrobial activity against Aspergillus lentulus isolate CNM-CM-4415 obtained from sputum of patient after 48 hrs by broth microdilution method; assay type: functional; conditions: isolate CNM-CM-4415, 48 h; procedure, shortened: as §1
Aspergillus lentulus [18] = experiment: Antimicrobial activity against Aspergillus lentulus isolate CNM-CM-3599 obtained from sputum of patient after 48 hrs by broth microdilution method; assay type: functional; conditions: isolate CNM-CM-3599, 48 h; procedure, shortened: as §1
Aspergillus lentulus [19] = experiment: Antimicrobial activity against Aspergillus lentulus isolate CNM-CM-3364 obtained from bronchoalveolar lavage fluid of patient after 48 hrs by broth microdilution method; assay type: functional; conditions: isolate CNM-CM-3364, Lung; procedure, shortened: as §1
Aspergillus lentulus [20] = experiment: Antimicrobial activity against Aspergillus lentulus isolate CNM-CM-4330 obtained from sputum of patient after 48 hrs by broth microdilution method; assay type: functional; conditions: isolate CNM-CM-4330, 48 h; procedure, shortened: as §1
[21] = system: Neosartorya pseudofischeri; experiment: Antimicrobial activity against Neosartorya pseudofischeri isolate CNM-CM-3914 obtained from nail of patient after 48 hrs by broth microdilution method; assay type: functional; conditions: Aspergillus thermomutatus, isolate CNM-CM-3914, 48 h; procedure, shortened: as §2
[22] = system: Neosartorya pseudofischeri; experiment: Antimicrobial activity against Neosartorya pseudofischeri isolate CNM-CM-2270 obtained from sputum of patient after 48 hrs by broth microdilution method; assay type: functional; conditions: Aspergillus thermomutatus, isolate CNM-CM-2270, 48 h; procedure, shortened: as §2
Aspergillus lentulus [23] = experiment: Antimicrobial activity against Aspergillus lentulus isolate CNM-CM-4387 obtained from sputum of patient after 48 hrs by broth microdilution method; assay type: functional; conditions: isolate CNM-CM-4387, 48 h; procedure, shortened: as §1
Aspergillus lentulus [24] = experiment: Antimicrobial activity against Aspergillus lentulus isolate CNM-CM-4426 obtained from sputum of patient after 48 hrs by broth microdilution method; assay type: functional; conditions: isolate CNM-CM-4426, 48 h; procedure, shortened: as §1
Aspergillus lentulus [25] = experiment: Antimicrobial activity against Aspergillus lentulus isolate CNM-CM-4428 obtained from skin of patient after 48 hrs by broth microdilution method; assay type: functional; conditions: isolate CNM-CM-4428, 48 h; procedure, shortened: as §1
Neosartorya hiratsukae [26] = experiment: Antimicrobial activity against Neosartorya hiratsukae isolate CNM-CM-4328 obtained from cornea of patient after 48 hrs by broth microdilution method; assay type: functional; conditions: Aspergillus hiratsukae, isolate CNM-CM-4328, Cornea; procedure, shortened: as §1
Aspergillus lentulus [27] = experiment: Antimicrobial activity against Aspergillus lentulus isolate CNM-CM-3583 obtained from sputum of patient after 48 hrs by broth microdilution method; assay type: functional; conditions: isolate CNM-CM-3583, 48 h; procedure, shortened: as §1
Neosartorya hiratsukae [28] = experiment: Antimicrobial activity against Neosartorya hiratsukae isolate CNM-CM-3305 obtained from skin of patient after 48 hrs by broth microdilution method; assay type: functional; conditions: Aspergillus hiratsukae, isolate CNM-CM-3305, 48 h; procedure, shortened: as §1

Structure (SMILES) | MIC [1] [µg/mL] | MIC (Aspergillus lentulus [2]) [µg/mL] | MIC (Aspergillus fumigatus) [µg/mL] | MIC [3] [µg/mL] | MIC (Aspergillus viridinutans [4]) [µg/mL] | MIC (Aspergillus lentulus [5]) [µg/mL] | MIC [6] [µg/mL] | MIC (Neosartorya hiratsukae [7]) [µg/mL] | MIC (Aspergillus lentulus [8]) [µg/mL] | MIC (Aspergillus lentulus [9]) [µg/mL] | MIC (Neosartorya hiratsukae [10]) [µg/mL] | MIC (Neosartorya hiratsukae [11]) [µg/mL] | MIC (Aspergillus lentulus [12]) [µg/mL] | MIC (Aspergillus viridinutans [13]) [µg/mL] | MIC [14] [µg/mL] | MIC (Aspergillus lentulus [15]) [µg/mL] | MIC [16] [µg/mL] | MIC (Aspergillus lentulus [17]) [µg/mL] | MIC (Aspergillus lentulus [18]) [µg/mL] | MIC (Aspergillus lentulus [19]) [µg/mL] | other results
CCC(C)n1ncn(-c2ccc(N3CCN(c4ccc(OCC5COC(Cn6cncn6)(c6ccc(Cl)cc6Cl)O5)cc4)CC3)cc2)c1=O (stereo not drawn) [ITRACONAZOLE] | 0.25 (≈ 0.354 µM) | 8 (≈ 11.3 µM) | 0.125 (≈ 0.177 µM) | 8 (≈ 11.3 µM) | 14.4 (≈ 20.4 µM) | 8 (≈ 11.3 µM) | 8 (≈ 11.3 µM) | 0.16 (≈ 0.227 µM) | 8.25 (≈ 11.7 µM) | 8.25 (≈ 11.7 µM) | 0.33 (≈ 0.468 µM) | 0.12 (≈ 0.17 µM) | 10.2 (≈ 14.5 µM) | 16 (≈ 22.7 µM) | 6.66 (≈ 9.44 µM) | 9.25 (≈ 13.1 µM) | 11 (≈ 15.6 µM) | 16 (≈ 22.7 µM) | 0.5 (≈ 0.709 µM) | 8 (≈ 11.3 µM) | MIC (Aspergillus lentulus [20]): 6 µg/mL (≈ 8.5 µM); MIC [21]: 16 µg/mL (≈ 22.7 µM); MIC [22]: 8 µg/mL (≈ 11.3 µM); MIC (Aspergillus lentulus [23]): 8 µg/mL (≈ 11.3 µM); MIC (Aspergillus lentulus [24]): 6.66 µg/mL (≈ 9.44 µM); MIC (Aspergillus lentulus [25]): 7 µg/mL (≈ 9.92 µM); MIC (Neosartorya hiratsukae [26]): 0.25 µg/mL (≈ 0.354 µM); MIC (Aspergillus lentulus [27]): 0.43 µg/mL (≈ 0.609 µM); MIC (Neosartorya hiratsukae [28]): 0.185 µg/mL (≈ 0.262 µM)
CN(C/C=C/C#CC(C)(C)C)Cc1cccc2ccccc12 [TERBINAFINE] | 1.66 (≈ 5.7 µM) | 0.5 (≈ 1.72 µM) | 2 (≈ 6.86 µM) | 1.33 (≈ 4.56 µM) | 1.2 (≈ 4.12 µM) | 1 (≈ 3.43 µM) | 1.4 (≈ 4.8 µM) | 0.2 (≈ 0.686 µM) | 1 (≈ 3.43 µM) | 1 (≈ 3.43 µM) | 0.25 (≈ 0.858 µM) | 0.09 (≈ 0.309 µM) | 1.75 (≈ 6 µM) | 0.75 (≈ 2.57 µM) | 1.66 (≈ 5.7 µM) | 1.33 (≈ 4.56 µM) | 0.5 (≈ 1.72 µM) | 0.5 (≈ 1.72 µM) | 1 (≈ 3.43 µM) | 0.5 (≈ 1.72 µM) | MIC (Aspergillus lentulus [20]): 0.5 µg/mL (≈ 1.72 µM); MIC [21]: 0.5 µg/mL (≈ 1.72 µM); MIC [22]: 1 µg/mL (≈ 3.43 µM); MIC (Aspergillus lentulus [23]): 0.5 µg/mL (≈ 1.72 µM); MIC (Aspergillus lentulus [24]): 0.83 µg/mL (≈ 2.85 µM); MIC (Aspergillus lentulus [25]): 0.66 µg/mL (≈ 2.26 µM); MIC (Neosartorya hiratsukae [26]): 0.09 µg/mL (≈ 0.309 µM); MIC (Aspergillus lentulus [27]): 1.25 µg/mL (≈ 4.29 µM); MIC (Neosartorya hiratsukae [28]): 0.06 µg/mL (≈ 0.206 µM)
